Compounds with a hit are over-represented: about 2.1% of the library has one in this group of screens.
ARFGAP1 inhibitor – inhibitors of rat ARFGAP1 | Arfgap1-stimulated ARF1 GTP hydrolysis, GDP FP detection | AID 651572 | Q62848 | 360,000 tested, 0.26% active | inhibition, % at 16.5 µM;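 active = inhibition above a per-plate limit, mean inhibition of low control wells plus 3 SD, cut at about 25% in these data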;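 also: 0% = DMSO wells with enzyme and 100% = wells lacking Arfgap1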
Target sequence (Q62848 1-136 limits assumed): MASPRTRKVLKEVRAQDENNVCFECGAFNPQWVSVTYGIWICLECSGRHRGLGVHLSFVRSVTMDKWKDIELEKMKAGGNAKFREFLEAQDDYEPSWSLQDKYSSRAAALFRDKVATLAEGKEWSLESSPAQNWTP
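Material: rat Arfgap1 GAP domain (His6, aa 1-136), purified enzyme. Also added: human ARF1(Δ1-17)-GTP substrate. Compound dosing: 16.5 µM single point, 1.26% DMSO. Timing: enzyme reaction 120 min at 25 °C after 20 min preincubation. Signal: GDP detection by fluorescence polarization. Read-out basis: percent inhibition of GAP-stimulated GDP formation, scaled between DMSO and no-Arfgap1 medians.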
A3A deaminase – blocks human APOBEC3A ssDNA deamination; P31941; recombinant A3A, FAM/TAMRA ssDNA deamination fluorescence; inhibition, % at 20 µM; 330,000 tested, 0.41% active; AID 493011;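 active = at least 40% inhibition at 20 µM here, with at most 30% in a related deaminase screen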;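 also: plate controls were A3A with DMSO for no effect and wells lacking A3A enzyme for full effect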
APOBEC3G inh – blocks human APOBEC3G single-stranded DNA deamination | 330,000 tested, 0.28% active | inhibition, % at 20 µM | recombinant A3G, ssDNA deamination FAM/TAMRA fluorescence | Q9HC16;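 active = inhibition of at least 40% at 20 µM, with no more than 30% in the related APOBEC3A deaminase screen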;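 also: plate controls were DMSO wells with A3G for no effect and wells lacking A3G enzyme for full effect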
Mot1-301 SUMO – inhibitors of SUMOylation pathway: yeast Mot1-301 growth rescue; 320,000 tested, 1% active; S. cerevisiae Mot1-301 growth rescue, ATP luminescence, 38.5C; percent above DMSO median, 100 means doubled; growth rescue, % at 18.8 µM; AID 2716;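 active = every valid replicate shows activation above 250% relative to neutral control wells; inactive = the rest, any valid replicate at or below 250%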;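 also: OY570 slx delta 5 strain wells were the positive control but not used for scaling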
Statin myotox sup – suppression of simvastatin myotoxicity; C2C12 myotubes + simvastatin, ATP luminescence, 48 h; scaled: DMSO 0, geranylgeraniol control 100; rescue of ATP level, % at 7.49 µM; 330,000 tested, 0.78% active; AID 602340;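 active = mean ATP rescue above about 67%, or every replicate alone reaching that limit, limit read from the data, passing the limit was not always enough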;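 also: myotubes were challenged with 10 µM simvastatin during compound exposure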
ASAP1 inh – blocks human ASAP1-stimulated Arf1 GTP hydrolysis. Q9ULH1. GDP FP detection. inhibition, % at 16.5 µM. 360,000 tested, 0.19% active. AID 624377; in the data active = inhibition above about 25%;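 also: 0% = vehicle with enzyme and substrate and 100% = no enzyme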
Target sequence (Q9ULH1 325-724 limits assumed): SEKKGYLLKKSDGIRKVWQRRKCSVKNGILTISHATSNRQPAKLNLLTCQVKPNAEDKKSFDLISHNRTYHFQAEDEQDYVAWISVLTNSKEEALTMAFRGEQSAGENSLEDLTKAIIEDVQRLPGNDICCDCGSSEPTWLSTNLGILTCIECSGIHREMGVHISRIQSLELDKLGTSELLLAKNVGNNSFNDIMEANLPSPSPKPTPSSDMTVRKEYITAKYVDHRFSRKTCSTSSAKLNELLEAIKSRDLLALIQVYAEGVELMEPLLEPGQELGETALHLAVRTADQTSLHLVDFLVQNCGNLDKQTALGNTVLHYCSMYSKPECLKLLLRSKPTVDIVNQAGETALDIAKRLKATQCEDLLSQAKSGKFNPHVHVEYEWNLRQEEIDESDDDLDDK
* marks the source's active call; other numbers are inactive results; . = no result shown.

SMILES	ARFGAP1 inhibitor	A3A deaminase	APOBEC3G inh	Mot1-301 SUMO	Statin myotox sup	ASAP1 inh
O=C(Nc1ccc(F)cc1)N1C[C@H]2[C@@H](c3ccccc31)[C@@H](CO)N2C(=O)c1ccccc1	.	.	.	.	14	.
CC(CSc1n[nH]c(=S)s1)c1ccccc1 (stereo not given)	-7	.	.	.	-2	3
Cc1c(Cl)cccc1Nc1nc(N)nc(CN2CCCCCC2)n1	-4	0	5	-5	90*	-9
O=C(Nn1c(C2CCC2)nc2ccccc2c1=O)C1CCC1	8	0	-4	2	85*	-11
Cc1c(NC(=O)CSc2ccccn2)c(=O)n(-c2ccccc2)n1C	-12	0	-3	143	111*	3
Oc1[nH]c(N=C2N=c3ccccc3=N2)c2ccccc12	3	.	.	293*	41	12
Brc1ccc(CSc2ncnc3nc[nH]c23)cc1	7	-2	0	-13	0	5
CC(C)Nc1nc(NC(C)C)nc(Nn2cnnc2)n1	-8	-1	1	-12	.	-14
CCOC(=O)CSc1nc2sc3c(c2c(=O)[nH]1)CC(C)(CC)OC3 (stereo not given)	3	-3	10	-10	-10	-2
COCC(=O)Nc1ccc2c(c1)C(=O)N(C)[C@@H]1CC[C@@H](CC(=O)N3CCc4ccccc4C3)O[C@@H]1CO2	.	.	.	.	0	.
Cc1ccc(S(=O)(=O)Nc2ccc3c(c2)CC(=O)N([C@H](C)CO)C[C@H](C)[C@H](CN(C)Cc2ccc(Cl)c(Cl)c2)O3)cc1	.	.	.	.	5	.
C[C@H]1CN([C@@H](C)CO)C(=O)c2cc(NC(=O)C3CCCCC3)ccc2O[C@H]1CN(C)Cc1ccc(Cl)c(Cl)c1	.	.	.	.	-31	.
COc1cc(C2C(C#N)=C(C)NC3=C2C(=O)CC(C)(C)C3)cc(OC)c1O (stereo not given)	-3	0	2	348*	6	13
Cc1ccc(N2C(=O)c3ccc(C(=O)O)cc3C2=O)c(C)c1	3	0	-3	313*	.	6
C[C@H]1CN([C@@H](C)CO)C(=O)c2cc(N(C)C)ccc2O[C@@H]1CN(C)Cc1ccc(C(=O)Nc2ccccc2N)cc1	.	.	.	.	81*	.
CCC(C(=O)Nc1ccccc1-c1ccccc1)c1ccccc1 (stereo not given)	-3	1	-3	1	113*	7
CCOC(=O)c1ccccc1NC(=O)Cc1ccccc1OC	-8	-4	-6	391*	6	6
O=C(NCC(=O)N(Cc1cccs1)C(C(=O)NC1CCCCC1)c1cccnc1)c1ccco1 (stereo not given)	-3	-3	-8	0	133*	-1
c1cncc(Oc2cccc(Oc3cccnc3)c2)c1	-9	-4	-5	-16	108*	5
Cc1cc(C)cc(OCC(O)CN2CCN(Cc3ccc4c(c3)OCO4)CC2)c1 (stereo not given)	-4	2	-5	310*	.	5
Cc1ccc(S(=O)(=O)N2CCC(C(=O)Nc3nnc(-c4ccco4)s3)CC2)cc1	7	1	5	-4	13	-6
O=C(c1ccc(Cl)s1)N1CCCC(N2CCN(c3ccc(F)cc3)CC2)C1 (stereo not given)	-11	-5	-8	140	10	-4
O=C(c1ccncc1)N1CC[C@H]2[C@H](CO)Nc3ccc(-c4ccccc4)cc3[C@H]21	.	.	.	.	-17	.
Cc1cccc(-n2c(Cc3cc(=O)[nH]c(=O)[nH]3)nnc2SCC(=O)N2CCCCC2)c1	0	-3	-5	-11	2	4
[N-]=[N+]=CC(=O)C(O)(c1ccccc1)C(Cl)c1ccccc1 (stereo not given)	9	0	3	301*	.	-1
SMILES	ARFGAP1 inhibitor	A3A deaminase	APOBEC3G inh	Mot1-301 SUMO	Statin myotox sup	ASAP1 inh
COc1ccccc1NC(=O)N1CC[C@@H]2[C@@H](CO)N(C)c3ccc(-c4cccc(F)c4)cc3[C@@H]21	.	.	.	.	30	.
Cc1ccc(-c2nnc(CSc3nnc(COc4cccc5ccccc45)n3-c3ccccc3)o2)cc1	-9	-1	-3	4	136*	10
CSc1nsc(/C=C/Nc2ccc(Cl)cc2)c1C#N	22	-2	-4	15	125*	11
CCNC(=O)C[C@@H]1CC[C@@H]2[C@@H](COc3ccc(NC(=O)C4CCOCC4)cc3C(=O)N2C)O1	.	.	.	.	4	.
Cc1cnc(C(=O)Nc2nccs2)cn1	10	-1	2	62	101*	-3
O=S(=O)(N[C@H]1CC[C@@H](CCn2cc(-c3ccc(F)cc3)nn2)O[C@H]1CO)c1ccccc1F	.	.	.	.	-4	.
CCCN1C[C@@H](C)[C@@H](OC)CN(C)C(=O)c2cc(NC(=O)c3cccc(F)c3)ccc2OC[C@H]1C	.	.	.	.	-3	.
CCCCCC(=O)NC(=S)Nc1cccc(C(C)=O)c1	1	-5	-7	-2	-7	-3
C[C@@H]1CN([C@H](C)CO)S(=O)(=O)c2ccc(C#CCC3CCCC3)cc2O[C@@H]1CN(C)C	.	.	.	.	-22	.
O=C(COC(=O)/C=C/c1ccco1)NCc1ccccc1Cl	5	-2	-4	-14	.	-4
Cc1nn(-c2ccccc2)c(-c2ccccc2[N+](=O)[O-])c1C(=O)O	4	-1	-2	294*	.	6
C[C@@H]1CN([C@H](C)CO)C(=O)Cc2cc(NS(=O)(=O)c3ccccc3)ccc2O[C@@H]1CN(C)S(C)(=O)=O	.	.	.	.	-12	.
COc1ccc(C(=O)c2coc3ccc(OC(C)=O)cc23)cc1	-10	0	-2	-6	4	9
COc1ccc(N(Cc2cc3ccccc3[nH]c2=O)S(=O)(=O)c2ccccc2)cc1	13	4	5	-6	182*	-8
C[C@H]1CN([C@@H](C)CO)S(=O)(=O)c2ccc(C#CC3CC3)cc2O[C@H]1CN(C)C(=O)Nc1cc(F)ccc1F	.	.	.	.	90*	.
O=C(Nc1ccccc1Br)C1CCN(C(=O)Cc2ccccc2)CC1	-3	2	3	352	.	-20
O=C(C[C@H]1CC[C@@H](NC(=O)Nc2ccc3c(c2)OCO3)[C@@H](CO)O1)NCCCN1CCOCC1	.	.	.	.	3	.
O=C(C[C@H]1CC[C@@H](NC(=O)Nc2ccc(C(F)(F)F)cc2)[C@@H](CO)O1)NCCN1CCCC1	.	.	.	.	-16	.
COc1ccc(S(=O)(=O)n2nc(OC(=O)C3CCCCC3)cc2N)cc1	-6	0	-2	23	106*	1
CCCNC(=O)C[C@@H]1CC[C@@H]2[C@@H](COc3ccc(NC(=O)Nc4ccccc4F)cc3C(=O)N2C)O1	.	.	.	.	-14	.
COc1cccc(/C=N/Nc2nc(-c3cccnc3)nc3ccccc23)c1	9	-1	-1	314*	.	5
COc1cccc(-c2ccc3c(c2)[C@@H]2[C@@H](CCN2S(=O)(=O)c2ccccc2OC)[C@@H](CO)N3)c1	.	.	.	.	-18	.
